Test results as given in ChEMBL document CHEMBL1154662, “alphavbeta3 Integrin-targeting Arg-Gly-Asp (RGD) peptidomimetics containing oligoethylene glycol (OEG) spacers” (J Med Chem, 2009).
The source made the active and inactive calls. No cut-off for these calls is given here.

Experiments:
Integrin alpha-V/beta-3 = Integrin alpha-V/beta-3 (Homo sapiens, UniProt P05106+P06756); experiment: Inhibition of human integrin alphav beta3 receptor by biotinylated vitronectin competitive binding assay; type: protein-complex assay
Summary of the method: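 Placenta-derived human αvβ3 adsorbed at 500 ng/mL in Tris buffer (2 mM CaCl2, 1 mM MgCl2 and MnCl2, pH 7.5), 1 h RT, then blocked with 1% albumin. Incubated 30 min with excess biotinylated vitronectin plus graded compound. Bound ligand detected with anti-biotin–alkaline phosphatase and p-nitrophenyl phosphate at 405 nm. IC50 taken from pooled dose-response curves of at least two experiments.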

[1] = target: Integrin alpha-IIb/beta-3 (Homo sapiens, UniProt P05106+P08514); experiment: Inhibition of human integrin alpha2b beta3 receptor by fibrinogen competitive binding assay; type: protein-complex assay
Summary of the method: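 Platelet αIIbβ3, affinity-purified, adsorbed at 1 μg/mL in Tris buffer (2 mM CaCl2, 1 mM MgCl2 and MnCl2, pH 7.5) for 1 h at room temperature, then blocked with 1% albumin. Exposed 30 min to excess biotinylated fibrinogen with varied compound levels. Detection used anti-biotin–alkaline phosphatase and p-nitrophenyl phosphate, read at 405 nm. IC50 derived from at least two pooled dose-response experiments.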

Homo sapiens = organism: Homo sapiens; experiment: Selectivity index, ratio of IC50 for human integrin alpha2b beta3 receptor to IC50 for human integrin alphav beta3 receptor
HOP = experiment: Inhibition of HOP cell adhesion on vitronectin coated plate by colorimetric method; type: functional, cell-based; conditions: Homo sapiens
Summary of the method: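 HOP cells (bone marrow stromal, second subculture) preincubated 1 h at 37 °C with compound (10-4 to 10-12 M final) in serum-free IMDM, then 100 μL of 32000 cells/mL seeded on wells coated with human plasma vitronectin (5 μg/mL); adhesion 30 min at 37 °C. Adherent cells read via p-nitrophenyl N-acetyl β-D-glucosaminide hydrolysis, 405 nm. Expressed as absorbance ratio to untreated cells; ≥2 experiments, n = 6 wells.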

Row | Structure (SMILES) | IC50 (Integrin alpha-V/beta-3) [nM] | IC50 [1] [nM] | Ratio IC50 (Homo sapiens) | Activity (HOP)
1 | Nc1cc(C[C@H](NS(=O)(=O)c2cccc(C(F)(F)F)c2)C(=O)O)ccc1OCCCNc1ccccn1 | 1.2 | 36 | 30 | 
2 | Nc1cc(C[C@H](NS(=O)(=O)c2cccc(C(F)(F)F)c2)C(=O)O)ccc1OCCCCN=C1NCCCN1 | 0.8 | 101 |  | 
3 | NCCCOc1ccc(C[C@H](NS(=O)(=O)c2cccc(C(F)(F)F)c2)C(=O)O)cc1N | 138 | 429 | 3.1 | 
4 | Nc1cc(C[C@H](NS(=O)(=O)c2cccc(C(F)(F)F)c2)C(=O)O)ccc1OCCCc1ccc2c(n1)NCCC2 | 0.1 | 141 | 1410 | 
5 | N=C(N)NCCC[C@H](NC(=O)CN)C(=O)NCC(=O)N[C@@H](CC(=O)O)C(=O)N[C@@H](CO)C(=O)O |  |  |  | Active
6 | COCCOCCOCCOCC(=O)Nc1cc(C[C@H](NS(=O)(=O)c2cccc(C(F)(F)F)c2)C(=O)O)ccc1OCCCCNc1cc(C)ccn1 | 0.5 | 61 | 122 | 
7 | Cc1cccc(NCCCCOc2ccc(C[C@H](NS(=O)(=O)c3cccc(C(F)(F)F)c3)C(=O)O)cc2N)n1 | 1.7 | 121 | 71 | 
8 | CC(=O)Nc1cc(C[C@H](NS(=O)(=O)c2cccc(C(F)(F)F)c2)C(=O)O)ccc1OCCCCNc1cc(C)ccn1 | 0.7 | 38 | 54 | 
9 | Nc1cc(C[C@H](NS(=O)(=O)c2cccc(C(F)(F)F)c2)C(=O)O)ccc1OCCCCNC1=NCCCN1 |  |  | 126 | 
10 | Nc1cc(C[C@H](NS(=O)(=O)c2cccc(C(F)(F)F)c2)C(=O)O)ccc1OCCCNC1=NCCCN1 |  |  | 5.5 | 

The next lines start with results.

Row | IC50 (Integrin alpha-V/beta-3) [nM] | IC50 [1] [nM] | Ratio IC50 (Homo sapiens) | Structure (SMILES) | Activity (HOP)
11 | 3.9 | 21.3 |  | Nc1cc(C[C@H](NS(=O)(=O)c2cccc(C(F)(F)F)c2)C(=O)O)ccc1OCCCN=C1NCCCN1 | 
12 | 428 | 154 | 0.35 | NCCCCOc1ccc(C[C@H](NS(=O)(=O)c2cccc(C(F)(F)F)c2)C(=O)O)cc1N | 
13 | 0.8 | 38 | 47 | Cc1ccnc(NCCCCOc2ccc(C[C@H](NS(=O)(=O)c3cccc(C(F)(F)F)c3)C(=O)O)cc2NC(=O)COCCOCCOCCOCCOCCOCCN)c1 | 
14 | 0.6 | 106 | 177 | Cc1ccnc(NCCCCOc2ccc(C[C@H](NS(=O)(=O)c3cccc(C(F)(F)F)c3)C(=O)O)cc2N)c1 | Active
15 | 1.7 | 7.3 | 4.3 | N=C(N)NCCCCOc1ccc(C[C@H](NS(=O)(=O)c2cccc(C(F)(F)F)c2)C(=O)O)cc1N | 
16 | 1.4 | 70 | 50 | Nc1cc(C[C@H](NS(=O)(=O)c2cccc(C(F)(F)F)c2)C(=O)O)ccc1OCCCCNc1ccccn1 | 
17 | 1.1 | 355 | 323 | Nc1cc(C[C@H](NS(=O)(=O)c2cccc(C(F)(F)F)c2)C(=O)O)ccc1OCCCCc1ccc2c(n1)NCCC2 | 
18 | 0.9 | 28 | 31 | Cc1ccnc(NCCCCOc2ccc(C[C@H](NS(=O)(=O)c3cccc(C(F)(F)F)c3)C(=O)O)cc2NC(=O)COCCOCCOCCN)c1 | 
19 | 7.6 | 27 |  | NC(N)=NCCCOc1ccc(C[C@H](NS(=O)(=O)c2cccc(C(F)(F)F)c2)C(=O)O)cc1N | 
20 | 0.6 | 71 | 118 | CC(=O)Nc1cc(C[C@H](NS(=O)(=O)c2cccc(C(F)(F)F)c2)C(=O)O)ccc1OCCCc1ccc2c(n1)NCCC2 | Active
21 |  |  | 3.5 | N=C(N)NCCCOc1ccc(C[C@H](NS(=O)(=O)c2cccc(C(F)(F)F)c2)C(=O)O)cc1N | 
